Data on 7 compounds can be found in ChEMBL document CHEMBL2150940, “Mechanism-based design, synthesis and biological studies of N⁵-substituted tetrahydrofolate analogs as inhibitors of cobalamin-dependent methionine synthase and potential anticancer agents” (Eur J Med Chem, 2012).

Molecules are shown by their SMILES. Some results are limits rather than exact numbers.

The test system of one assay is HeLa. As to the kind of experiment: Antiproliferative activity against human HeLa cells after 48 hrs. Type of assay: functional, cell-based.
Conditions: not given
The method in brief:
(§1)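 Cells kept in RPMI-1640 with 10% fetal bovine serum, penicillin (100 units mL⁻¹) and streptomycin at 37 °C in humidified 5% CO₂. Exponentially growing cells were exposed to a range of compound concentrations for 48 h. Growth inhibition was read by MTT and SRB assays. Values are means of three independent experiments.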
A word on the IC50: it is the concentration needed to halve the response being measured. The compound `Nc1nc(N)c2c(n1)CCC1CN(c3ccc(C(=O)N[C@@H](CCC(=O)O)C(=O)O)cc3)CN21` (some centres undefined) came in with an IC50 of 0.13 µM.

Regarding `CC(=O)N(CC1CCc2nc(N)nc(N)c2N1)c1ccc(C(=O)N[C@@H](CCC(=O)O)C(=O)O)cc1` (mixture of isomers), the concentration for half-maximal inhibition (IC50) was more than 100 µM.

Consider `Nc1nc(N)c2nc(CNc3ccc(C(=O)N[C@@H](CCC(=O)O)C(=O)O)cc3)ccc2n1`, for which the IC50 amounted to 0.003 µM.

Take `C=CCN1c2c(N)nc(N)nc2CCC1CN(C)c1ccc(C(=O)N[C@@H](CCC(=O)O)C(=O)O)cc1` (some centres undefined): the IC50 came to 0.227 µM.

`CC(=O)N(CC1CCc2nc(N)nc(N)c2N1C=O)c1ccc(C(=O)N[C@@H](CCC(=O)O)C(=O)O)cc1` (some centres undefined) showed an IC50 of 41.6 µM.

Turning to `Cc1ccc(S(=O)(=O)N2c3c(N)nc(N)nc3CCC2CN(C)c2ccc(C(=O)N[C@@H](CCC(=O)O)C(=O)O)cc2)cc1` (some centres undefined), the IC50 turned out to be 0.434 µM.

Turning to `CN(CC1CCc2nc(N)nc(N)c2N1C=O)c1ccc(C(=O)N[C@@H](CCC(=O)O)C(=O)O)cc1` (some centres undefined), it took 6 µM to reach half-maximal inhibition (IC50).

A further assay has as its system BGC-823. In words: Antiproliferative activity against human BGC823 cells after 48 hrs. In kind it is functional, cell-based. The conditions noted are these: BGC-823, 48 h. The method in brief:
as §1
`Nc1nc(N)c2c(n1)CCC1CN(c3ccc(C(=O)N[C@@H](CCC(=O)O)C(=O)O)cc3)CN21` (some centres undefined) returned an IC50 of 0.18 µM.

`CC(=O)N(CC1CCc2nc(N)nc(N)c2N1)c1ccc(C(=O)N[C@@H](CCC(=O)O)C(=O)O)cc1` (mixture of isomers) yielded a half-inhibitory concentration (IC50) of more than 100 µM.

`Nc1nc(N)c2nc(CNc3ccc(C(=O)N[C@@H](CCC(=O)O)C(=O)O)cc3)ccc2n1`: half-maximal inhibition (IC50) was put at 0.01 µM.

As to `C=CCN1c2c(N)nc(N)nc2CCC1CN(C)c1ccc(C(=O)N[C@@H](CCC(=O)O)C(=O)O)cc1` (some centres undefined), the IC50 amounted to 2.09 µM.

Compound `CC(=O)N(CC1CCc2nc(N)nc(N)c2N1C=O)c1ccc(C(=O)N[C@@H](CCC(=O)O)C(=O)O)cc1` (some centres undefined) had an IC50 of 27 µM.

`Cc1ccc(S(=O)(=O)N2c3c(N)nc(N)nc3CCC2CN(C)c2ccc(C(=O)N[C@@H](CCC(=O)O)C(=O)O)cc2)cc1` (some centres undefined) came in with an IC50 of 0.289 µM.

As for `CN(CC1CCc2nc(N)nc(N)c2N1C=O)c1ccc(C(=O)N[C@@H](CCC(=O)O)C(=O)O)cc1` (some centres undefined), the IC50 amounted to 6.9 µM.

The test system of another assay is KB. In words: Antiproliferative activity against human KB cells after 48 hrs. In kind it is functional, cell-based.
Conditions: not given
A digest of the protocol: as §1
`Nc1nc(N)c2c(n1)CCC1CN(c3ccc(C(=O)N[C@@H](CCC(=O)O)C(=O)O)cc3)CN21` (some centres undefined): the 50% inhibitory concentration (IC50) is more than 100 µM.

As to `CC(=O)N(CC1CCc2nc(N)nc(N)c2N1)c1ccc(C(=O)N[C@@H](CCC(=O)O)C(=O)O)cc1` (mixture of isomers), the IC50 is 31.1 µM.

`Nc1nc(N)c2nc(CNc3ccc(C(=O)N[C@@H](CCC(=O)O)C(=O)O)cc3)ccc2n1`: half-maximal inhibition (IC50) was put at 2.7 µM.

With `C=CCN1c2c(N)nc(N)nc2CCC1CN(C)c1ccc(C(=O)N[C@@H](CCC(=O)O)C(=O)O)cc1` (some centres undefined), the IC50 was more than 100 µM.

Turning to `CC(=O)N(CC1CCc2nc(N)nc(N)c2N1C=O)c1ccc(C(=O)N[C@@H](CCC(=O)O)C(=O)O)cc1` (some centres undefined), the IC50 was 20 µM.

The compound `Cc1ccc(S(=O)(=O)N2c3c(N)nc(N)nc3CCC2CN(C)c2ccc(C(=O)N[C@@H](CCC(=O)O)C(=O)O)cc2)cc1` (some centres undefined) returned an IC50 of 0.336 µM.

As for `CN(CC1CCc2nc(N)nc(N)c2N1C=O)c1ccc(C(=O)N[C@@H](CCC(=O)O)C(=O)O)cc1` (some centres undefined), the IC50 was more than 130 µM.

The target in a further assay is Methionine synthase (Homo sapiens, UniProt Q99707). In words: Inhibition of methionine synthase in human HL60 cells using L-homocysteine as substrate incubated for 3 hrs prior to substrate addition measured after 10 mins spectrophotometric analysis. Type of assay: cell-based, HL-60.
Methionine synthase, sequence (Q99707 whole entry): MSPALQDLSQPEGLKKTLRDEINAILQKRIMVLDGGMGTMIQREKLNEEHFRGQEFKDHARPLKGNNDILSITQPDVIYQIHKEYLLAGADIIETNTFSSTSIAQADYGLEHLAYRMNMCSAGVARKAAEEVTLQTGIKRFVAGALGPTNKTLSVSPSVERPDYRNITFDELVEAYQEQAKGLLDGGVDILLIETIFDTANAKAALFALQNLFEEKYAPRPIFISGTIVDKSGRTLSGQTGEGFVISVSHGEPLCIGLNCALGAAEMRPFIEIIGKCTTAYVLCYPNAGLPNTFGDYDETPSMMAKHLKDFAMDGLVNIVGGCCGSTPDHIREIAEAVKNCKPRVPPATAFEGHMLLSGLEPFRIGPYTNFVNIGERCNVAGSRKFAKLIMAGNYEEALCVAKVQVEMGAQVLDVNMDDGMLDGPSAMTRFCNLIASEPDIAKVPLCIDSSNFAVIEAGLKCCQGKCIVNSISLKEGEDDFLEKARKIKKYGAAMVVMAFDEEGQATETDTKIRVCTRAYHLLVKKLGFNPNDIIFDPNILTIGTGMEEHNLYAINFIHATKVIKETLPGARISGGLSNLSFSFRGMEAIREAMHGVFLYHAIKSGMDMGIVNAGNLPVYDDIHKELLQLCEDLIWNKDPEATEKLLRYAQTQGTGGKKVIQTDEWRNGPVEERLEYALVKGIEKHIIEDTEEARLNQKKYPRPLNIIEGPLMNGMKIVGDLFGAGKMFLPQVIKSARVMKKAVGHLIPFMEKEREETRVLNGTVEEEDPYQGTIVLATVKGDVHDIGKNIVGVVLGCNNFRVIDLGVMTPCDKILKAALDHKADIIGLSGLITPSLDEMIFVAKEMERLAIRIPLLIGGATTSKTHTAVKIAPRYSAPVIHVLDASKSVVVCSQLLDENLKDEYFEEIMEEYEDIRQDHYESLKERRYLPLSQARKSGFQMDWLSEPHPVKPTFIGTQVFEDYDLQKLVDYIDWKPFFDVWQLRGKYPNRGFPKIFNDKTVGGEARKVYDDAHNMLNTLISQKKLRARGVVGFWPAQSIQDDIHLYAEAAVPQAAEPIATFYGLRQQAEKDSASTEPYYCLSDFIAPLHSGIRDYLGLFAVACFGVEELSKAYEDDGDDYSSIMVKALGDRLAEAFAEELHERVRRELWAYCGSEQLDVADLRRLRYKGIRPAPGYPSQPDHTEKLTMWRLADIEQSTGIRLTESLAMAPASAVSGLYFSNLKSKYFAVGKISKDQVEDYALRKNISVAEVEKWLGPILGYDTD
Conditions: not given
The method in brief: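 HL60 cells (1 × 10⁶/well) were serum-starved, then exposed 3 h to varied compound concentrations, lysed in HEPES pH 7.5 buffer and cleared at 4 °C. Lysate was mixed with potassium phosphate pH 7.2, DTT, 5-methyltetrahydrofolate, SAM and hydroxocobalamin (stock levels given) and preincubated 5 min at 37 °C. L-homocysteine started a 10 min 37 °C reaction. HCl/formic acid stop at 80 °C 10 min; A350 read.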
Compound `Nc1nc(N)c2c(n1)CCC1CN(c3ccc(C(=O)N[C@@H](CCC(=O)O)C(=O)O)cc3)CN21` (some centres undefined) gave an IC50 of 66.4 µM.

`CC(=O)N(CC1CCc2nc(N)nc(N)c2N1)c1ccc(C(=O)N[C@@H](CCC(=O)O)C(=O)O)cc1` (mixture of isomers) gave an IC50 of more than 100 µM.

The compound `Nc1nc(N)c2nc(CNc3ccc(C(=O)N[C@@H](CCC(=O)O)C(=O)O)cc3)ccc2n1` had an IC50 of more than 100 µM.

Compound `C=CCN1c2c(N)nc(N)nc2CCC1CN(C)c1ccc(C(=O)N[C@@H](CCC(=O)O)C(=O)O)cc1` (some centres undefined) gave an IC50 of more than 100 µM.

In the case of `CC(=O)N(CC1CCc2nc(N)nc(N)c2N1C=O)c1ccc(C(=O)N[C@@H](CCC(=O)O)C(=O)O)cc1` (some centres undefined), the 50% inhibitory concentration (IC50) stood at 1.73 µM.

In the case of `Cc1ccc(S(=O)(=O)N2c3c(N)nc(N)nc3CCC2CN(C)c2ccc(C(=O)N[C@@H](CCC(=O)O)C(=O)O)cc2)cc1` (some centres undefined), half-maximal inhibition (IC50) required 55 µM.

`CN(CC1CCc2nc(N)nc(N)c2N1C=O)c1ccc(C(=O)N[C@@H](CCC(=O)O)C(=O)O)cc1` (some centres undefined) displayed a half-maximal inhibitory concentration (IC50) of 8.11 µM.

The test system of another assay is Bel-7402. In words: Antiproliferative activity against human Bel7402 cells after 48 hrs. Type of assay: functional, cell-based. The following applies: Bel-7402, 48 h. The method in brief: as §1
In turn, `Nc1nc(N)c2c(n1)CCC1CN(c3ccc(C(=O)N[C@@H](CCC(=O)O)C(=O)O)cc3)CN21` (some centres undefined) had a concentration for half-maximal inhibition (IC50) of 64.7 µM.

With `CC(=O)N(CC1CCc2nc(N)nc(N)c2N1)c1ccc(C(=O)N[C@@H](CCC(=O)O)C(=O)O)cc1` (mixture of isomers), the IC50 is more than 100 µM.

`Nc1nc(N)c2nc(CNc3ccc(C(=O)N[C@@H](CCC(=O)O)C(=O)O)cc3)ccc2n1` displayed an IC50 of 18.3 µM.

`C=CCN1c2c(N)nc(N)nc2CCC1CN(C)c1ccc(C(=O)N[C@@H](CCC(=O)O)C(=O)O)cc1` (some centres undefined) had a half-inhibitory concentration (IC50) of 61.5 µM.

Take `CC(=O)N(CC1CCc2nc(N)nc(N)c2N1C=O)c1ccc(C(=O)N[C@@H](CCC(=O)O)C(=O)O)cc1` (some centres undefined): the IC50 is 12.3 µM.

As to `Cc1ccc(S(=O)(=O)N2c3c(N)nc(N)nc3CCC2CN(C)c2ccc(C(=O)N[C@@H](CCC(=O)O)C(=O)O)cc2)cc1` (some centres undefined), inhibition was half-maximal at 0.325 µM (IC50).

Turning to `CN(CC1CCc2nc(N)nc(N)c2N1C=O)c1ccc(C(=O)N[C@@H](CCC(=O)O)C(=O)O)cc1` (some centres undefined), the IC50 was 65.2 µM.

Another assay addresses T1, Dihydrofolate reductase (Homo sapiens, UniProt P00374).
T1 sequence (P00374 whole entry): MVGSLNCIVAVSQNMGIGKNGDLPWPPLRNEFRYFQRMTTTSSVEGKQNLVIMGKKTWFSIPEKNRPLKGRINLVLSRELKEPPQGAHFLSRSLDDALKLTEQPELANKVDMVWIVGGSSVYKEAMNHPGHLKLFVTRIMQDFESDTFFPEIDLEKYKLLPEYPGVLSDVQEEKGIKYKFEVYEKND
As to the kind of experiment: Inhibition of human recombinant DHFR using dihydrofolate as substrate by spectrophotometric analysis.
Conditions: not given
A digest of the protocol: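 Recombinant human DHFR was followed spectrophotometrically in 0.1 mM dihydrofolate, 0.3 mM NADPH and 100 mM KCl, pH 7.5, at 32 °C.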
As for `Nc1nc(N)c2c(n1)CCC1CN(c3ccc(C(=O)N[C@@H](CCC(=O)O)C(=O)O)cc3)CN21` (some centres undefined), the IC50 was 0.8 µM.

Consider `CC(=O)N(CC1CCc2nc(N)nc(N)c2N1)c1ccc(C(=O)N[C@@H](CCC(=O)O)C(=O)O)cc1` (mixture of isomers), for which the IC50 turned out to be 0.033 µM.

`Nc1nc(N)c2nc(CNc3ccc(C(=O)N[C@@H](CCC(=O)O)C(=O)O)cc3)ccc2n1`: the half-maximal inhibitory concentration (IC50) amounted to 0.018 µM.

`C=CCN1c2c(N)nc(N)nc2CCC1CN(C)c1ccc(C(=O)N[C@@H](CCC(=O)O)C(=O)O)cc1` (some centres undefined): the IC50 was determined as 0.42 µM.

For `CC(=O)N(CC1CCc2nc(N)nc(N)c2N1C=O)c1ccc(C(=O)N[C@@H](CCC(=O)O)C(=O)O)cc1` (some centres undefined), the IC50 was more than 100 µM.

Take `Cc1ccc(S(=O)(=O)N2c3c(N)nc(N)nc3CCC2CN(C)c2ccc(C(=O)N[C@@H](CCC(=O)O)C(=O)O)cc2)cc1` (some centres undefined): the IC50 turned out to be 1.07 µM.

With `CN(CC1CCc2nc(N)nc(N)c2N1C=O)c1ccc(C(=O)N[C@@H](CCC(=O)O)C(=O)O)cc1` (some centres undefined), the IC50 turned out to be 0.032 µM.

Another assay relates to SK-OV-3. As to the kind of experiment: Antiproliferative activity against human SKOV3 cells after 48 hrs. Type of assay: functional, cell-based. The following applies: SK-OV-3, 48 h. A digest of the protocol:
as §1
Compound `Nc1nc(N)c2c(n1)CCC1CN(c3ccc(C(=O)N[C@@H](CCC(=O)O)C(=O)O)cc3)CN21` (some centres undefined) displayed a 50% inhibitory concentration (IC50) of 37.4 µM.

The compound `CC(=O)N(CC1CCc2nc(N)nc(N)c2N1)c1ccc(C(=O)N[C@@H](CCC(=O)O)C(=O)O)cc1` (mixture of isomers) had an IC50 of more than 100 µM.

`Nc1nc(N)c2nc(CNc3ccc(C(=O)N[C@@H](CCC(=O)O)C(=O)O)cc3)ccc2n1`: 0.01 µM corresponded to half-maximal inhibition (IC50).

For `C=CCN1c2c(N)nc(N)nc2CCC1CN(C)c1ccc(C(=O)N[C@@H](CCC(=O)O)C(=O)O)cc1` (some centres undefined), the midpoint of inhibition, the IC50, lay at 0.573 µM.

For the compound `CC(=O)N(CC1CCc2nc(N)nc(N)c2N1C=O)c1ccc(C(=O)N[C@@H](CCC(=O)O)C(=O)O)cc1` (some centres undefined), the concentration for half-maximal inhibition (IC50) is 34.6 µM.

`Cc1ccc(S(=O)(=O)N2c3c(N)nc(N)nc3CCC2CN(C)c2ccc(C(=O)N[C@@H](CCC(=O)O)C(=O)O)cc2)cc1` (some centres undefined) displayed an IC50 of 0.45 µM.

In turn, `CN(CC1CCc2nc(N)nc(N)c2N1C=O)c1ccc(C(=O)N[C@@H](CCC(=O)O)C(=O)O)cc1` (some centres undefined) gave an IC50 of more than 100 µM.
